In the library only some 3% were active in any assay of this set; here they are far more common.
HTR1A agonist – 5-HT1a (human) receptor agonism; P08908; CHO 5-HT1a Ga15 NFAT-bla reporter, FRET ratio; 0% basal, 100% maximal reference agonist; activation, % at 10 µM; 0.56% of 65,000 active; AID 567;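 active = activation above the screen-wide mean activation plus 3 SD, cut at about 19% in these data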
S1P1 ag-PAM – activates or potentiates agonism at human S1P1 receptor | P21453 | S1P1 CRE-bla cells, forskolin, beta-lactamase FRET, potentiator mode; S1P1 agonist co-added at EC20, 2 nM; 100% = saturating reference agonist, 0% = basal | activation, % at 9.5 µM | 0.57% of 56,000 active;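 active = activation above a cutoff set at the mean activation of all tested compounds plus 3 SD, cut at about 54% in these data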;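 note: forskolin at 4 µM as EC80 and the EC20 agonist is SEW2871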
HTR1E agonist – 5-HT1E (human) receptor agonism. CHO 5-HT1E Ga15 NFAT-bla reporter, FRET; 0% DMSO wells, 100% control agonist wells. activation, % at 6 µM. 0.69% of 65,000 active;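 active = activation above a set limit, the screen-wide mean activation plus 3 SD, cut at about 8.5% in these data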
S1P3 agonist – activates the human S1P3 receptor; Q99500; S1P3 NFAT-BLA reporter cells, agonism, FRET ratio; relative to 1 µM S1P, basal subtracted; activation, % at 4.5 µM; 0.1% of 60,000 active;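 active = activation above the screen-wide mean plus 3 SD, cut at about 4.5% in these data, passing the limit was not always enough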
Target sequence (Q99500 whole entry, looked up): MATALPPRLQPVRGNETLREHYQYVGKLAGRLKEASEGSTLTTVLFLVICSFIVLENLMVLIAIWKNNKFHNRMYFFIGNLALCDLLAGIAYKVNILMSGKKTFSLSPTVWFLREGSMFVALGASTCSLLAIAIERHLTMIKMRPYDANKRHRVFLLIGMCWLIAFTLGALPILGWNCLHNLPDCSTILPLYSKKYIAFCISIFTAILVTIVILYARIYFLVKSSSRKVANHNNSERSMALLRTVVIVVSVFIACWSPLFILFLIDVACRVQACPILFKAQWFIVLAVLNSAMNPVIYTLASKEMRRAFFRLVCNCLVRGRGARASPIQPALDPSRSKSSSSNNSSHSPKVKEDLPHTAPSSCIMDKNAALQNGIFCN
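Assay system: CHO cells stably expressing human S1P3, Gα16 and NFAT-β-lactamase reporter. Timing: overnight plating, 4 h compound 37 °C, 2 h substrate RT. Signal: β-lactamase FRET emission ratio 460/535 nm. Measure: percent activation versus median 1 µM S1P response, basal-subtracted, per plate. Repeats: primary screen single test, confirmation screen in triplicate.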
HTR1E antagonist – antagonists of human 5-HT1E serotonin receptor; P28566; CHO 5-HT1E Ga15 NFAT-bla reporter, FRET, antagonist; inhibition, % at 6 µM; 0.99% of 65,000 active; AID 571;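 active = inhibition above a set limit, the mean inhibition across every tested compound plus 3 SD, cut at about 29% in these data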;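 note: signal is the 460 over 535 nm emission ratio of beta-lactamase substrate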
5HT1a antag – blocks the human serotonin 5-HT1a receptor; P08908; CHO 5-HT1a Ga15 NFAT-bla reporter, antagonist mode; inhibition, % at 10 µM; 0.68% of 62,000 active; AID 612;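 active = inhibition above the mean of all tested compounds plus 3 SD, cut at about 43% in these data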;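 note: receptor stimulated by 5-CT agonist at 100 nM near EC80; beta-lactamase reporter measured by ratiometric fluorescence of a cleavable substrate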
Each line names hits and unclear results; the compound was inactive in the other large screens.

O=S(=O)(NCc1ccc2c(c1)OCO2)c1cnc[nH]1	none
CCn1c(SCC(=O)Nc2nc3ccccc3s2)nc2c(c1=O)SC(C)C2 (centres undefined)	none
OC(COc1ccc2c(c1)CCC2)CN1CCN(c2ccccc2F)CC1 (centres undefined)	5HT1a antag 44.1
Cc1nc(NCc2ccco2)c(C#N)c2c1COC(C)(C)C2	none
COCCN1C(=O)C(CC(=O)Nc2ccc(C(C)=O)cc2)SC1=Nc1ccccc1 (centres undefined)	HTR1A agonist 172
COc1ccc(OC)c(C2=Nn3c(nnc3-c3cc(OC)c(OC)c(OC)c3)SC2)c1	HTR1E antagonist 44
Cn1c(C(=O)N(Cc2ccccc2)Cc2cccs2)cc2sccc21	5HT1a antag 43
N#CCSc1nc2cc(C(=O)N3CCC(C(N)=O)CC3)ccc2c2nc3ccccc3n12	HTR1E antagonist 52.7
COC(=O)CSc1ncnc2c1sc1nc(-c3ccco3)c3c(c12)CC(C)(C)OC3	none (no result: 5HT1a antag)
CC(=O)NC1(C(F)(F)F)C(=O)NC(C)=C1C#N (centres undefined)	none
O=C(COc1ccc(Cl)cc1Cl)Nc1ccc(Cl)cn1	none
CCOC(=O)c1[nH]c2c(c1C)C(=O)CC(c1ccc(F)cc1)C2 (centres undefined)	HTR1E antagonist 58
Cc1ccc2nc(SCCC#N)nc(C)c2c1	none
COc1ccccc1N1CCN(C(=O)N2CCOCC2)CC1	none
COc1cccc(C2=CC(c3cccc(OC)c3OC)n3nnnc3N2)c1 (centres undefined)	none
CCOC(=O)C(CO)(NC(C)=O)C(=O)OCC	none
Cc1ccc(-n2c(C)cc(C(=O)COC(=O)c3c(C)noc3C)c2C)cc1	S1P1 ag-PAM 62
Cn1c(C(=O)NCCCN2CCN(c3ccccc3F)CC2)cc2c(=O)n(C)c3ccccc3c21	HTR1E agonist 18, 5HT1a antag 73
CCn1c(=O)cc(SCC(=O)NCCCN2CCN(c3ccc(F)cc3)CC2)c2ccccc21	5HT1a antag 47 (no result: S1P1 ag-PAM, S1P3 agonist)
Cn1c(C(=O)NCCC2=CCCCC2)cc2c(=O)n3ccccc3nc21	none
CCOc1cc(-c2nc(-c3ccc(OC)cc3)no2)cc(OCC)c1OCC	none
CCCSc1nnc(NC(=O)Nc2ccccc2)s1	none (no result: 5HT1a antag)
CCC(C)C(=O)Nc1cc(C(=O)OC)cc(C(=O)OC)c1 (centres undefined)	none
COC(=O)c1ccc(Oc2cc(C)nc(-n3nc(C)cc3C)n2)cc1	HTR1E antagonist 90.3, 5HT1a antag 65.4
CCOC(=O)N1CCC(Nc2nc3ccccc3nc2NS(=O)(=O)c2ccc(Cl)cc2)CC1	none
CCOC(=O)N1CCC(NC(=O)Cn2nc(Cc3ccncc3)c3ccccc3c2=O)CC1	none
Clc1ccc(-c2nc(NCCN3CCOCC3)c3ccccc3n2)cc1	HTR1A agonist 45
CCNc1nc(NC(C)(C)C)nc(N(C#N)CC)n1	HTR1E antagonist 29
O=C1CC(N2CCN(c3ccc(F)cc3)CC2)C(=O)N1Cc1ccc(N2CCCC2=O)cc1 (centres undefined)	none
COc1ccc(S(=O)(=O)Nc2cc(Cl)ccc2OC)cc1	HTR1E antagonist 30
Cc1ccccc1-c1nnc(SCc2ccccc2F)o1	S1P1 ag-PAM 89
CCOC(=O)c1c(CN2CCCCC2)oc2ccc(OC)cc12	HTR1A agonist 21 (no result: 5HT1a antag)
COc1ccc2c(-c3ccccc3)cc3nnnn3c2c1	HTR1E antagonist 30
COCCn1c(=O)[nH]c2cc(C(=O)NCCN3CCN(c4ccccc4F)CC3)ccc2c1=O	5HT1a antag 52 (no result: S1P1 ag-PAM, S1P3 agonist)
CCOC(=O)C1CCN(C(=O)Cn2cc(C(=O)C3CC3)c3ccccc32)CC1	none
CCC(=O)N1CCc2cc(S(=O)(=O)N3CCN(C(=O)c4ccco4)CC3)ccc21	none (no result: S1P1 ag-PAM, S1P3 agonist)
CCOCCCNC(=O)CN1CCN(Cc2ccccc2C)C1=O	none
CC1(C)Cc2c(C#N)c(NCc3ccco3)nc(-c3ccco3)c2CO1	HTR1A agonist 54, HTR1E agonist 11 (no result: 5HT1a antag)
Cc1cc(C(=O)CSc2nnc(-c3ccccc3)n2Cc2ccc3c(c2)OCO3)c(C)n1C	none
COc1ccc(OC)c(NC(=O)CSc2nnnn2-c2ccc3c(c2)OCO3)c1	5HT1a antag 44
CSc1nc(N2CCOCC2)c2c3c(sc2n1)CCCC3	HTR1E antagonist 32
CC(=O)c1cccc(N(C(=O)c2ccco2)C(C(=O)NC2CCCC2)c2ccncc2)c1 (centres undefined)	none
O=C1CCCC2=C1C(O)(C(F)(F)F)C(=O)N2Cc1ccccc1 (centres undefined)	none
Cn1cc(C(=O)NCCN2CCN(c3cccc(Cl)c3)CC2)c2c3ccccc3n(C)c2c1=O	none
OC(c1cccc(OCc2ccccc2)c1)c1nnc(-c2ccccc2)o1 (centres undefined)	S1P1 ag-PAM 111
O=C(CC1Oc2ccccc2NC1=O)NCCc1ccccc1 (centres undefined)	HTR1A agonist 49
CCOC(=O)N1CCN(C(=O)Cn2ncn3nc(-c4cccs4)cc3c2=O)CC1	none
CCOc1ccc(N2CC(C(=O)OC)CC2=O)cc1 (centres undefined)	none (no result: S1P1 ag-PAM)
CN(C)S(=O)(=O)c1ccc(S(=O)(=O)N(Cc2ccccn2)Cc2ccco2)cc1	none
COc1ccc(OC)c(C(=O)c2coc3ccc(O)cc23)c1	none
c1ccc(CNc2ncnc3ccccc23)cc1	S1P1 ag-PAM 106
COc1ccc(CCNC(=O)c2ccncc2)cc1OC	none
CC(=O)N1CCc2cc(S(=O)(=O)CCC(=O)N3CCN(C(=O)c4ccco4)CC3)ccc21	HTR1E antagonist 31.2
O=C(Nc1ccc(-c2noc(CCc3ccccc3)n2)cc1)c1cccnc1	S1P1 ag-PAM 94
CCOC(=O)c1sc(Nc2nc3c(OC)cccc3s2)nc1C	HTR1A agonist 28, HTR1E agonist 13
c1cc(-c2nnc3sc(C4CCCCC4)nn23)ccn1	HTR1E agonist 16.7 (no result: 5HT1a antag)
O=C(O)C1CCCN1S(=O)(=O)c1ccc(Cl)c(Cl)c1 (centres undefined)	HTR1E agonist 44 (no result: S1P1 ag-PAM)
O=S(=O)(CCN(CCS(=O)(=O)C(F)(F)F)CC1CCCO1)C(F)(F)F (centres undefined)	none
C=CCc1ccccc1OCC(O)CN1CCN(c2ccc(OC)cc2)CC1 (centres undefined)	5HT1a antag 81.2
COc1ccccc1NC(=O)N1CCN(c2cccc(C(F)(F)F)c2)CC1	HTR1E agonist 13
Cc1c(O)c(CN2CCCC(C)C2)cc2c3c(c(=O)oc12)CCC3 (centres undefined)	none (no result: 5HT1a antag)
OC(COCc1ccccc1)CN1CCN(c2ccccc2F)CC1 (centres undefined)	none
N#Cc1c(-c2cccs2)cc(-c2ccccn2)nc1N	HTR1E antagonist 42.7

Screening data as filed in PubChem.
